Data: ChEMBL document CHEMBL1154034, “Piperazinyl-glutamate-pyridines as potent orally bioavailable P2Y12 antagonists for inhibition of platelet aggregation” (Bioorg Med Chem Lett, 2009)

Tests used:
P2Y purinoceptor 12 = P2Y purinoceptor 12 (Homo sapiens, UniProt Q9H244); experiment: Binding affinity to human recombinant P2Y12 receptor expressed in CHO cells; type: cell-based
[1] = Volume of distribution at steady state in Sprague-Dawley rat at 2 mg/kg, iv and 5 mg/kg, po; type: ADME, organism-based; settings: in vivo, read-out: Vdss
How it was run: (§1)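 Male Sprague–Dawley rats, n = 2–4. Dosed by iv infusion at 2 mg/kg and orally at 5 mg/kg.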

in vivo = settings: Sprague-Dawley, rat, po, 5 mg/kg
[2] = Effective half life in Sprague-Dawley rat at 2 mg/kg, iv and 5 mg/kg, po; type: ADME, organism-based; settings: in vivo; how it was run: as §1
[3] = Clearance in Sprague-Dawley rat at 2 mg/kg, iv and 5 mg/kg, po; type: ADME, organism-based; settings: in vivo; how it was run: as §1

Sequence of P2Y purinoceptor 12 (Q9H244 whole entry): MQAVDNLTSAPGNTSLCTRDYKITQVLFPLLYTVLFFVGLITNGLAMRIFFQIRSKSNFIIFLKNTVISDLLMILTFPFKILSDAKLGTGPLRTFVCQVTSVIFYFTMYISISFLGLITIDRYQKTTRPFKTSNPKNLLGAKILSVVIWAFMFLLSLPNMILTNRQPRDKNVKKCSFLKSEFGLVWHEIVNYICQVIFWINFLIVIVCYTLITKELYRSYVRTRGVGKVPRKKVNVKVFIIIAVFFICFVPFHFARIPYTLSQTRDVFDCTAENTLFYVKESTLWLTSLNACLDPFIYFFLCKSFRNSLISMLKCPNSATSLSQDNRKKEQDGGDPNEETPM

SMILES	Ki (P2Y purinoceptor 12)	also measured
CCOC(=O)N1CCN(C(=O)[C@H](CCC(=O)O)NC(=O)c2cc(NCC3CCNCC3)cc(-c3ccccc3)n2)CC1	0.19 µM	–
CCOC(=O)N1CCN(C(=O)[C@H](CCC(=O)O)NC(=O)c2cc(OC(CC)C(=O)N(CC)CC)cc(-c3ccccc3)n2)CC1 (some centres not stated)	0.081 µM	–
CCOC(=O)N1CCN(C(=O)[C@H](CCC(=O)O)NC(=O)c2cc(OCCCO)cc(-c3ccccc3)n2)CC1	0.068 µM	–
CCOC(=O)N1CCN(C(=O)[C@H](CCC(=O)O)NC(=O)c2cc(OCC3CCNCC3)cc(-c3ccccc3)n2)CC1	0.076 µM	–
Cc1cccc(N2CCN(C(=O)[C@H](CCC(=O)O)NC(=O)c3cccc(-c4ccccc4)n3)CC2)c1	> 5.7 µM	–
CCCCCOC(=O)N1CCN(C(=O)[C@H](CCC(=O)O)NC(=O)c2cc(OCCO)cc(-c3ccccc3)n2)CC1	0.032 µM	–
CCOC(=O)N1CCN(C(=O)[C@H](CCC(=O)O)NC(=O)c2cc(N3CCC(N4CCCC4)CC3)cc(-c3ccccc3)n2)CC1	0.034 µM	–
CCOC(=O)N1CCN(C(=O)[C@H](CCC(=O)O)NC(=O)c2cc(N3CCN(CCN(C)C)CC3)cc(-c3ccccc3)n2)CC1	0.047 µM	–
CCCCOC(=O)N1CCN(C(=O)[C@H](CCC(=O)O)NC(=O)c2cc(OC3CCNCC3)cc(-c3ccccc3)n2)CC1	0.012 µM	–
CCCOC(=O)N1CCN(C(=O)[C@H](CCC(=O)O)NC(=O)c2cccc(-c3ccccc3)n2)CC1	0.027 µM	–
CCCCCOC(=O)N1CCN(C(=O)[C@H](CCC(=O)O)NC(=O)c2cc(OCCOC)cc(-c3ccccc3)n2)CC1	0.01 µM	–
CCCCOc1cc(C(=O)N[C@@H](CCC(=O)O)C(=O)N2CCN(C(=O)OCC)CC2)nc(-c2ccccc2)c1	0.039 µM	–
CCOC(=O)N1CCN(C(=O)[C@H](CCC(=O)O)NC(=O)c2cc(OCCO)cc(-c3ccccc3)n2)CC1	0.157 µM	–
CCCCCOC(=O)N1CCN(C(=O)[C@H](CCC(=O)O)NC(=O)c2cc(OC3CCNCC3)cc(-c3ccccc3)n2)CC1	0.0038 µM	Vd [1]: 3.1 L/kg; bioavailability (in vivo): 1%; half-life [2]: 18 min; clearance [3]: 133 mL/min/kg
CCOC(=O)N1CCN(C(=O)[C@H](CCC(=O)O)NC(=O)c2cc(OC)cc(-c3ccccc3)n2)CC1	0.096 µM	–
O=C(O)CC[C@H](NC(=O)c1cc(N2CCC(O)CC2)cc(-c2ccccc2)n1)C(=O)N1CCN(C(=O)OCCC2CCCC2)CC1	0.04 µM	–
C=CCOC(=O)N1CCN(C(=O)[C@H](CCC(=O)O)NC(=O)c2cc(OCCCC)cc(-c3ccccc3)n2)CC1	0.099 µM	–
CCOC(=O)N1CCN(C(=O)[C@H](CCC(=O)O)NC(=O)c2cc(N3CCC(O)CC3)cc(-c3ccccc3)n2)CC1	0.042 µM	–
CCCCCCOC(=O)N1CCN(C(=O)[C@H](CCC(=O)O)NC(=O)c2cc(N3CCC(COC)CC3)cc(-c3ccccc3)n2)CC1	0.033 µM	–
C=CCOC(=O)N1CCN(C(=O)[C@H](CCC(=O)O)NC(=O)c2cc(OCCOC)cc(-c3ccccc3)n2)CC1	0.095 µM	–
CCCCCCOC(=O)N1CCN(C(=O)[C@H](CCC(=O)O)NC(=O)c2cc(N3CCC(CN)CC3)cc(-c3ccccc3)n2)CC1	0.018 µM	–
CN(CCS(C)(=O)=O)c1cc(C(=O)N[C@@H](CCC(=O)O)C(=O)N2CCN(C(=O)OCCC3CCCC3)CC2)nc(-c2ccccc2)c1	0.08 µM	–

SMILES	Ki (P2Y purinoceptor 12)	also measured
CCCCOc1cc(C(=O)N[C@@H](CCC(=O)O)C(=O)N2CCN(C(=O)OC(C)C)CC2)nc(-c2ccccc2)c1	0.146 µM	–
CCCCCCOC(=O)N1CCN(C(=O)[C@H](CCC(=O)O)NC(=O)c2cc(N(C)CCS(C)(=O)=O)cc(-c3ccccc3)n2)CC1	0.036 µM	–
CCCCCCOC(=O)N1CCN(C(=O)[C@H](CCC(=O)O)NC(=O)c2cccc(-c3ccccc3)n2)CC1	0.043 µM	Vd [1]: 1.7 L/kg; bioavailability (in vivo): > 95%; half-life [2]: 42 min; clearance [3]: 29 mL/min/kg
CCOC(=O)N1CCN(C(=O)[C@H](CCC(=O)O)NC(=O)c2cc(NC)cc(-c3ccccc3)n2)CC1	0.035 µM	–
CCOC(=O)N1CCN(C(=O)[C@H](CCC(=O)O)NC(=O)c2cc(OCCN)cc(-c3ccccc3)n2)CC1	0.328 µM	–
CCCCCOC(=O)N1CCN(C(=O)[C@H](CCC(=O)O)NC(=O)c2cc(N3CCC(CN)CC3)cc(-c3ccccc3)n2)CC1	0.007 µM	Vd [1]: 2.6 L/kg; bioavailability (in vivo): 0%; half-life [2]: 24 min; clearance [3]: 70 mL/min/kg
CCCCCOC(=O)N1CCN(C(=O)[C@H](CCC(=O)O)NC(=O)c2cccc(-c3ccccc3)n2)CC1	0.011 µM	Vd [1]: 10.3 L/kg; bioavailability (in vivo): 70%; half-life [2]: 78 min; clearance [3]: 89 mL/min/kg
CCCCCCCOC(=O)N1CCN(C(=O)[C@H](CCC(=O)O)NC(=O)c2cccc(-c3ccccc3)n2)CC1	0.007 µM	–
CCOC(=O)N1CCN(C(=O)[C@H](CCC(=O)O)NC(=O)c2cc(NCCOC)cc(-c3ccccc3)n2)CC1	0.099 µM	–
CCCCOC(=O)N1CCN(C(=O)[C@H](CCC(=O)O)NC(=O)c2cc(OCCOC)cc(-c3ccccc3)n2)CC1	0.018 µM	Vd [1]: 1.5 L/kg; bioavailability (in vivo): 77%; half-life [2]: 24 min; clearance [3]: 49 mL/min/kg
Cc1cccc(N2CCN(C(=O)[C@H](CCC(=O)O)NC(=O)c3cc(-c4ccccc4)cc(-c4ccccc4)n3)CC2)c1	0.0057 µM	–
COCCOc1cc(C(=O)N[C@@H](CCC(=O)O)C(=O)N2CCN(C(=O)OC(C)C)CC2)nc(-c2ccccc2)c1	0.189 µM	–
CCCCCCCCOC(=O)N1CCN(C(=O)[C@H](CCC(=O)O)NC(=O)c2cccc(-c3ccccc3)n2)CC1	0.014 µM	–
CCCCCOC(=O)N1CCN(C(=O)C(CCC(=O)O)NC(=O)c2cc(N3CCC(COC)CC3)cc(-c3ccccc3)n2)CC1 (single isomer, unassigned)	0.51 µM	–
C=CCOC(=O)N1CCN(C(=O)[C@H](CCC(=O)O)NC(=O)c2cc(OCCO)cc(-c3ccccc3)n2)CC1	0.203 µM	–
CCOC(=O)N1CCN(C(=O)[C@H](CCC(=O)O)NC(=O)c2cc(OCCOC)cc(-c3ccccc3)n2)CC1	0.092 µM	–
CCOC(=O)N1CCN(C(=O)[C@H](CCC(=O)O)NC(=O)c2cc(N(CC)CC)cc(-c3ccccc3)n2)CC1	0.023 µM	–
CCOC(=O)N1CCN(C(=O)[C@H](CCC(=O)O)NC(=O)c2cc(OCc3ccccc3)cc(-c3ccccc3)n2)CC1	0.028 µM	–
CCOC(=O)N1CCN(C(=O)[C@H](CCC(=O)O)NC(=O)c2cc(NCCO)cc(-c3ccccc3)n2)CC1	0.114 µM	–
CCOC(=O)N1CCN(C(=O)[C@H](CCC(=O)O)NC(=O)c2cc(OCCCN)cc(-c3ccccc3)n2)CC1	0.214 µM	–
CCCCCOC(=O)N1CCN(C(=O)[C@H](CCC(=O)O)NC(=O)c2cc(N(C)CCS(C)(=O)=O)cc(-c3ccccc3)n2)CC1	0.015 µM	Vd [1]: 1.3 L/kg; half-life [2]: 12 min; clearance [3]: 69 mL/min/kg
CCCNc1cc(C(=O)N[C@@H](CCC(=O)O)C(=O)N2CCN(C(=O)OCC)CC2)nc(-c2ccccc2)c1	0.064 µM	–

SMILES	Ki (P2Y purinoceptor 12)	also measured
CCOC(=O)N1CCN(C(=O)[C@H](CCC(=O)O)NC(=O)c2cc(OC3CCNCC3)cc(-c3ccccc3)n2)CC1	0.068 µM	–
CCOC(=O)N1CCN(C(=O)[C@H](CCC(=O)O)NC(=O)c2cc(N3CCC(N)CC3)cc(-c3ccccc3)n2)CC1	0.027 µM	–
CCOC(=O)N1CCN(C(=O)[C@H](CCC(=O)O)NC(=O)c2cc(NC3CCOCC3)cc(-c3ccccc3)n2)CC1	0.455 µM	–
NCC1CCN(c2cc(C(=O)N[C@@H](CCC(=O)O)C(=O)N3CCN(C(=O)OCCC4CCCC4)CC3)nc(-c3ccccc3)c2)CC1	0.069 µM	–
CCOC(=O)N1CCN(C(=O)[C@H](CCC(=O)O)NC(=O)c2cc(N3CCC(CN)CC3)cc(-c3ccccc3)n2)CC1	0.014 µM	–
C=CCOC(=O)N1CCN(C(=O)[C@H](CCC(=O)O)NC(=O)c2cc(OC3CCNCC3)cc(-c3ccccc3)n2)CC1	0.093 µM	–
CC(C)OC(=O)N1CCN(C(=O)[C@H](CCC(=O)O)NC(=O)c2cc(OC3CCNCC3)cc(-c3ccccc3)n2)CC1	0.157 µM	–
CCCCCCOC(=O)N1CCN(C(=O)[C@H](CCC(=O)O)NC(=O)c2cc(N3CCC(O)CC3)cc(-c3ccccc3)n2)CC1	0.024 µM	–
CCCCOC(=O)N1CCN(C(=O)[C@H](CCC(=O)O)NC(=O)c2cc(OCCO)cc(-c3ccccc3)n2)CC1	0.021 µM	–
CCOC(=O)N1CCN(C(=O)[C@H](CCC(=O)O)NC(=O)c2cc(N3CCC(COC)CC3)cc(-c3ccccc3)n2)CC1	0.018 µM	–
CCOC(=O)N1CCN(C(=O)[C@H](CCC(=O)O)NC(=O)c2ccccn2)CC1	> 5.4 µM	–
COC(=O)N1CCN(C(=O)[C@H](CCC(=O)O)NC(=O)c2cccc(-c3ccccc3)n2)CC1	2.44 µM	–
CCCCCOC(=O)N1CCN(C(=O)[C@H](CCC(=O)O)NC(=O)c2cc(OCCCC)cc(-c3ccccc3)n2)CC1	0.049 µM	–
CC(C)OC(=O)N1CCN(C(=O)[C@H](CCC(=O)O)NC(=O)c2cc(OCCO)cc(-c3ccccc3)n2)CC1	0.145 µM	–
CCOC(=O)N1CCN(C(=O)[C@H](CCC(=O)O)NC(=O)c2cc(NCc3ccccc3)cc(-c3ccccc3)n2)CC1	0.026 µM	–
CCCCCOC(=O)N1CCN(C(=O)[C@H](CCC(=O)O)NC(=O)c2cc(N3CCC(O)CC3)cc(-c3ccccc3)n2)CC1	0.011 µM	–
CCCCOC(=O)N1CCN(C(=O)[C@H](CCC(=O)O)NC(=O)c2cccc(-c3ccccc3)n2)CC1	0.029 µM	–
CCOC(=O)N1CCN(C(=O)[C@H](CCC(=O)O)NC(=O)c2cc(N(C)CCS(C)(=O)=O)cc(-c3ccccc3)n2)CC1	0.048 µM	–
CCOC(=O)N1CCN(C(=O)[C@H](CCC(=O)O)NC(=O)c2cc(NCCN(C)C)cc(-c3ccccc3)n2)CC1	0.27 µM	–
CCCCOC(=O)N1CCN(C(=O)[C@H](CCC(=O)O)NC(=O)c2cc(OCCCC)cc(-c3ccccc3)n2)CC1	0.036 µM	–
